Here are results for 20 compounds from ChEMBL document CHEMBL1143126, “Synthesis, cytotoxic evaluation, and DNA binding of novel thiazolo[5,4-b]quinoline derivatives” (Bioorg Med Chem, 2008).

In general, IC50 refers to the concentration needed to halve the response being measured. Low readings indicate greater potency in that assay, high ones weaker potency in that assay.

One assay deals with SW480. Briefly: Antiproliferative activity against human SW480 cells after 72 hrs by MTT assay. As to conditions: SW480, 72 h. In kind it is functional, cell-based. In a few lines:
(§1)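 Cells seeded at 4.5–5.0 · 10⁴ cells/ml/well in 24-well plates, then incubated with or without compounds added in DMSO. After 72 h, MTT in PBS pH 7.2 was added. Formazan was dissolved in DMSO and the plates centrifuged, then absorbance was read at 540 nm. % growth inhibition = (1 − treated/untreated absorbance) × 100.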
(In general: Formazan colour is commonly taken as a measure of viable cells.)

A further assay relates to SW-620. Briefly: Antiproliferative activity against human SW620 cells after 72 hrs by MTT assay. As to conditions: SW-620, 72 h. Format: functional, cell-based. A digest of the protocol: as §1
In assay [1] the test system is DNA. Briefly: Displacement of ethidium bromide from calf thymus DNA. In kind it is nucleic-acid assay. As to conditions: Bos taurus. A digest of the protocol:
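Fluorescence quenching of the DNA–ethidium bromide complex in Tris–HCl pH 7.4 with 0.15 M NaCl and ethidium bromide. Emission read at 584 nm with excitation at 546 nm, corrected for dilution. Precipitation was monitored by 600 nm light scatter at 90°. Qmax is the maximum quenching; Q50 is the concentration giving 50% quenching. Means of three experiments, SD.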

Assay [2] deals with DNA. Description: Ratio of Qmax for calf thymus DNA to Q50 for calf thymus DNA. Format: nucleic-acid assay. As to conditions: Bos taurus. A digest of the protocol: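 Efficiency index calculated as Qmax/Q50 from ethidium displacement titrations (Tris–HCl pH 7.4, 0.15 M NaCl). Compounds were added serially from DMSO stocks (DMSO ≤8%), and quenching was read at 584 nm with 546 nm excitation. Qmax is the maximum quenching; Q50 is the concentration for 50% quenching of bound ethidium.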

The next assay concerns K562. Briefly: Antiproliferative activity against human K562 cells after 72 hrs by MTT assay. In kind it is functional, cell-based. As to conditions: K562, 72 h. In a few lines: as §1
Assay [3] in a line: Antiproliferative activity against human C33 cells after 72 hrs by MTT assay. Format: functional, cell-based. As to conditions: C33, 72 h. In a few lines:
as §1

The subject of the next assay is HeLa. Description: Antiproliferative activity against human HeLa cells after 72 hrs by MTT assay. In kind it is functional, cell-based. In a few lines: as §1

Regarding `CSc1nc2c(Nc3cccc(N)c3)c3ccccc3nc2s1`, the IC50 is more than 200 µM in the assay with SW480; more than 200 µM in the assay on SW-620; 143 µM in the assay with K562; 139 µM in assay [3]; 176 µM in the assay on HeLa. In the assay on DNA [1], this compound displayed a Q50 of 6.96 µM. Besides, the Ratio in the assay with DNA [2] was 1.17.
For the compound `CSc1nc2c(Nc3ccc(Cl)cc3)c3ccccc3nc2s1`, the IC50 in the assay with SW480 was more than 200 µM; with SW-620, 146 µM; in assay [3] it was more than 200 µM; with HeLa it was 124 µM. Moreover, the Q50 in the assay on DNA [1] was found to be 2.19 µM. The Ratio in the assay on DNA [2] was determined as 0.84.
As for `COc1cccc(Nc2c3ccccc3nc3sc(SC)nc23)c1`, the IC50 turned out to be 66.7 µM in the assay with SW480; 26.6 µM in the assay with SW-620; 22.2 µM in the assay on K562; 75.4 µM in assay [3]; 25.3 µM in the assay with HeLa. Further, in the assay on DNA [1], the Q50 came out at 3.71 µM. In the assay with DNA [2], the Ratio worked out at 1.79.
With `CSc1nc2c(Nc3cccc(C(F)(F)F)c3)c3ccccc3nc2s1`, the Q50 in the assay on DNA [1] was 0.53 µM. Also, in the assay with DNA [2], the Ratio was 3.08. The compound further had an IC50 in assay [3] of 59.7 µM.
As for `CSc1nc2c(Nc3cccc(NC(C)=O)c3)c3ccccc3nc2s1`, the IC50 was more than 200 µM in the assay with SW480; 154 µM in the assay on SW-620; 85.3 µM in the assay with K562; more than 200 µM in assay [3]; more than 200 µM with HeLa. In the assay with DNA [1], this compound showed a Q50 of 18.4 µM. For the same compound, the Ratio in the assay on DNA [2] came out at 0.82.
As to `CCN(CC)CCNC(=O)c1cccc(Nc2c3ccccc3nc3sc(SC)nc23)c1`, the IC50 was determined as 13.6 µM with SW480; 19.7 µM with SW-620; 12.5 µM in the assay on K562; 19.9 µM in assay [3]; 21.7 µM with HeLa. This compound also returned a Q50 with DNA [1] of 16.6 µM. The Ratio in the assay with DNA [2] turned out to be 1.39.
Consider `CSc1nc2c(Nc3cccc(Cl)c3)c3ccccc3nc2s1`, for which the IC50 with SW480 came to 111 µM; in the assay on SW-620 it was 130 µM; in assay [3] it was 129 µM. This compound also showed a Q50 in the assay with DNA [1] of 1.29 µM. For the same compound, in the assay on DNA [2], the Ratio was 2.
`CCN(CC)CCNc1nc2c(Cl)c3ccccc3nc2s1`: the IC50 is 19.5 µM in the assay on SW480; 15.2 µM with SW-620; 9.28 µM in the assay with K562; 9.35 µM in assay [3]; 12.9 µM with HeLa. Moreover, in the assay on DNA [1], the Q50 worked out at 11.1 µM. In addition, the Ratio with DNA [2] turned out to be 2.36.
As for `Nc1cc(CO)cc(Nc2c3ccccc3nc3ccccc23)c1`, the Q50 in the assay with DNA [1] was found to be 7.36 µM. Besides, the Ratio in the assay on DNA [2] was found to be 6.49.
`CSc1nc2c(Nc3ccc(C#N)cc3)c3ccccc3nc2s1`: the IC50 in the assay with SW480 was more than 200 µM; with SW-620, more than 200 µM; in the assay on K562, 120 µM; in assay [3] it was more than 200 µM; in the assay on HeLa it was 140 µM. This compound yielded a Q50 in the assay on DNA [1] of 14.3 µM. Besides, the Ratio in the assay on DNA [2] was found to be 0.9.
Regarding `CCN(CC)CCNc1nc2c(Nc3ccccc3)c3ccccc3nc2s1`, the Q50 in the assay with DNA [1] is 52.5 µM. For the same compound, the Ratio with DNA [2] is 0.46. The compound further had an IC50 in assay [3] of 22.4 µM.
As to `CSc1nc2c(Nc3cccc(O)c3)c3ccccc3nc2s1`, the IC50 in the assay with SW480 was 147 µM; in the assay with SW-620, 146 µM; with K562, 173 µM; in assay [3], 146 µM; in the assay with HeLa, more than 200 µM. Also, the Q50 in the assay on DNA [1] came to 7.64 µM. Further, the Ratio in the assay on DNA [2] stood at 2.15.
For `COc1ccc(Nc2c3ccccc3nc3sc(SC)nc23)cc1`, the IC50 in the assay on SW480 was more than 200 µM; in the assay on SW-620, 111 µM; in the assay on K562, 77.2 µM; in assay [3], more than 200 µM; in the assay with HeLa, more than 200 µM. Also, the Q50 in the assay with DNA [1] turned out to be 9.48 µM. Besides, the Ratio with DNA [2] turned out to be 0.39.
Regarding `CSc1nc2c(Nc3cccc([N+](=O)[O-])c3)c3ccccc3nc2s1`, the IC50 with SW480 was more than 200 µM; in the assay on SW-620, 161 µM; in the assay on K562, more than 200 µM; in assay [3], more than 200 µM; in the assay on HeLa it was 152 µM.
With `COc1cc(NS(C)(=O)=O)ccc1Nc1c2ccccc2nc2ccccc12` [AMSACRINE], the IC50 in assay [3] was determined as 8.8 µM.
Turning to `CCN(CC)CCNc1c2ccccc2nc2sc(SC)nc12`, the IC50 was determined as 28 µM in the assay on SW480; 16.9 µM in the assay on SW-620; 7.85 µM with K562; 9.06 µM in assay [3]; 13 µM in the assay with HeLa. Besides, in the assay with DNA [1], the Q50 came to 9.44 µM. The Ratio in the assay on DNA [2] came out at 4.87.
Regarding `CNc1cccc(Nc2c3ccccc3nc3sc(SC)nc23)c1`, the IC50 with SW480 was 101 µM; in the assay on SW-620 it was 119 µM; in assay [3] it was 134 µM. The Q50 in the assay on DNA [1] is 4.18 µM. The Ratio in the assay with DNA [2] turned out to be 2.37.
Turning to `CSc1nc2c(Nc3cccc(C#N)c3)c3ccccc3nc2s1`, the IC50 in the assay with SW480 came out at 28.7 µM; in the assay with SW-620, 43.8 µM; with K562 it was 8.01 µM; in assay [3], 15.1 µM; in the assay on HeLa it was 7.75 µM. For the same compound, the Q50 in the assay on DNA [1] came to 11.5 µM. Besides, in the assay with DNA [2], the Ratio stood at 0.68.
As for `CSc1nc2c(Nc3ccccc3)c3ccccc3nc2s1`, the IC50 with SW480 was more than 200 µM; in the assay with SW-620, more than 200 µM; in the assay with K562 it was more than 200 µM; in assay [3], 154 µM; with HeLa, more than 200 µM. In the assay on DNA [1], the Q50 worked out at 13.6 µM. For the same compound, the Ratio in the assay on DNA [2] was determined as 0.31.
Turning to `CSc1nc2c(Nc3cc(N)cc(CO)c3)c3ccccc3nc2s1`, the IC50 is more than 200 µM in the assay on SW480; 184 µM in the assay with SW-620; 143 µM in the assay with K562; more than 200 µM in assay [3]; more than 200 µM with HeLa. This compound yielded a Q50 with DNA [1] of 22.6 µM. Besides, the Ratio in the assay with DNA [2] worked out at 0.79.
